Compound activity as filed in PubChem BioAssay.
Rows were chosen to be rich in hits. Some 2.8% of all compounds tested hit in one or more screens of this group.
DENV2 CPE rescue: inhibitors of DENV2 cytopathic effect, primary screen, cell-based, plate reader, single concentration; DENV2-infected cells, cytopathic effect rescue; CPE inhibition, % at 9.99 µM; hit rate 1.7% among 350,000; in the data active = CPE inhibition above about 20%, passing the limit was not always enough; inconclusive = no clear call, values can overlap the other calls; tested in BHK-21 cells;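 note: 0% = median of neutral control wells and 100% = median of positive control wells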
SIRT5 inh: SIRT5 desuccinylase inhibitors, primary screen, biochemical, fluorescence imaging, single point, set 5; NAD-dependent protein deacylase sirtuin-5, mitochondrial (Homo sapiens), Q9NXA8; Purified SirT5, succinyl-peptide AMC, trypsin-coupled fluorescence; inhibition, % at 15 µM; hit rate 1.1% among 330,000; AID 652115, 2013; in the data active = inhibition above about 15%; inconclusive = no clear call, values can overlap the other calls
E-selectin induc: E-selectin induction in HUVECs, primary screen, imaging, HUVEC, immunofluorescence imaging, single point | P16581 | normalized: neutral wells 0, TNF-alpha wells 100 | activation, % at 7.58 µM | hit rate 0.37% among 260,000 | AID 686992, 2013;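 active = mean E-selectin-positive cell signal at least 10% of the positive control, reached in at least 60% of replicates, without over 20% cell loss; inconclusive = no rule given, readout overlaps actives, possibly toxicity-flagged; inactive = the rest, including those meeting only one limit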
Target sequence (P16581 whole entry, looked up): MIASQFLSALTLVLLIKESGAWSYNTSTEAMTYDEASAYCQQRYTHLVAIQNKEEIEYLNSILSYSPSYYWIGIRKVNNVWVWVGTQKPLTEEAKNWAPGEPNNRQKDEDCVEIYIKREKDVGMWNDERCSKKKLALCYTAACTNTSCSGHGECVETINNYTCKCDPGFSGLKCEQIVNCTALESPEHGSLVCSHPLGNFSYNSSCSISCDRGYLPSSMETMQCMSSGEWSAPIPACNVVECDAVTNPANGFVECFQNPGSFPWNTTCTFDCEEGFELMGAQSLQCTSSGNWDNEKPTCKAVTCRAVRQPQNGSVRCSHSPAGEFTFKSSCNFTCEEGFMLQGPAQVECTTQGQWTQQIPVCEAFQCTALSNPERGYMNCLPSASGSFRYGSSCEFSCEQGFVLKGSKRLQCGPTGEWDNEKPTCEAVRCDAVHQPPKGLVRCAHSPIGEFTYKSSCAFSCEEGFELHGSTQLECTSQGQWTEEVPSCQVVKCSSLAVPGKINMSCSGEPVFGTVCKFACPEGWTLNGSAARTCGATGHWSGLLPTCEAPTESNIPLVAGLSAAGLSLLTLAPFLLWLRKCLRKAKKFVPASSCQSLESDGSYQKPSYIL
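System: HUVEC, human umbilical vein endothelial cells; quantity: 3,000 cells/well; buffer or medium: EGM-2 medium, gelatin-coated wells; dosing: single-point compound dose; detection: immunofluorescence imaging; evaluation: % PE-positive cells; benchmarks: TNF-alpha, DMSO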
The depositor's hits bear a star; u = inconclusive; x = no result given; ! = not active in a repeat.

SMILES	DENV2 CPE rescue	SIRT5 inh	E-selectin induc
COc1ccc(Cl)c2sc(N3CCN(C(=O)c4ccco4)CC3)nc12	104*	1	0
COc1ccc(-c2nc3cc(C)c(Br)c(C)n3c2CC(C)(C)C)cc1OC	-9	-4	177*
C[C@H]1CN([C@@H](C)CO)C(=O)c2cccc(NC(=O)c3ccncc3)c2O[C@H]1CN(C)Cc1ccccc1	-1	-4	0
CN1C(=O)c2cc(NC(=O)c3cccc(F)c3)ccc2OC[C@H]2O[C@@H](CC(=O)NCc3ccccc3)CC[C@H]21	0	x	0
Cc1noc(C)c1NC(=O)N(C)C[C@@H]1Oc2ccc(NC(=O)Nc3cccc4ccccc34)cc2CC(=O)N([C@H](C)CO)C[C@@H]1C	-7	1	0
COc1ccccc1C#Cc1ccc2c(c1)[C@H]1[C@H](CCN1S(=O)(=O)c1cccc(C)c1)[C@@H](CO)N2	-6	-2	1
COc1ccc(NC(=O)Nc2ccc3c(c2)[C@H]2C[C@H](CC(=O)N(C)C)O[C@@H](CO)[C@H]2O3)cc1	-4	-4	-1
COc1ccc2c3c([nH]c2c1)[C@@H](CO)N(C(=O)Cc1ccccc1)CC31CCN(C(=O)Cc2ccccc2)CC1	6	x	0
COc1ccc(C(=O)Nc2nc3ccccc3s2)cc1	18	-2	x
COc1cccc(-c2ccc([C@H]3[C@H]4CNCC(=O)N4[C@H]3CO)cc2)c1	22*	4	0
CN1C(=O)c2cc(NC(=O)C3CC3)ccc2OC[C@H]2O[C@H](CC(=O)NCCN3CCCC3)CC[C@@H]21	-3	-5	0
O=[N+]([O-])c1cccc(S(=O)(=O)Nc2nc3ccccc3nc2Nc2cccc(S(=O)(=O)N3CCCCC3)c2)c1	-2	25*	-1
O=S(=O)(c1ccccc1)[C@@]1(c2ccccc2)C[C@@H]2ON=C(c3cccc(Br)c3)[C@@H]2C1	x	x	1
C[C@H]1CN([C@@H](C)CO)S(=O)(=O)c2ccc(C3=CCCCC3)cc2O[C@@H]1CN(C)C(=O)c1ccccc1	-9	6	0
COC(=O)C1CCN(Cc2ccc(OCCCN3CCN(c4ccc([N+](=O)[O-])cc4)CC3)cc2)CC1	4	16*	-1
CCN(C[C@H]1N[C@H](CO)[C@@H]1c1ccc(-c2ccc(F)cc2)cc1)C(=O)COC	45*	2	0
CCCC(=O)Nc1ccc2c(c1)C(=O)N(C)[C@@H]1CC[C@H](CC(=O)NCC(F)(F)F)O[C@@H]1CO2	-3	x	0
CO[C@H]1CN(C)C(=O)c2cc(NS(=O)(=O)c3ccccc3F)ccc2OC[C@@H](C)NC[C@@H]1C	65*	0	0
O=C(Nc1cccc([N+](=O)[O-])c1)N1CCCc2ccccc21	-11	0	0
Cc1ccc(S(=O)(=O)Nc2ccc3c(c2)C(=O)N([C@H](C)CO)C[C@@H](C)[C@@H](CN(C)S(=O)(=O)c2ccc(Cl)cc2)OCCCC[C@@H](C)O3)cc1	-19	x	0
COc1ccc(NC(=O)Nc2ccc3c(c2)C(=O)N([C@@H](C)CO)C[C@H](C)[C@H](CN(C)C)OCCCC[C@H](C)O3)cc1	1	3	0
C[C@H](CO)N1C[C@H](C)[C@H](CN(C)C(=O)Nc2ccccc2)OCCCC[C@H](C)Oc2ccc(NS(=O)(=O)c3ccccc3)cc2C1=O	-1	8	x
O=C(Nc1ccc(SC(F)F)cc1)C1CC(=O)N(Cc2ccccc2)C1 (centres undefined)	22*	6	1
COc1ccc(-c2nnc3ccc(SCC(=O)N4CCCCC4)nn23)cc1OC	30*	1	-1
CN(C)CC(=O)N1[C@@H](CO)[C@@H](c2ccccc2)C12CN(C(=O)c1cccc(F)c1)C2	-17	-2	0
SMILES	DENV2 CPE rescue	SIRT5 inh	E-selectin induc
O=c1c2ccccc2sc2ccc(NCCCN3CCOCC3)cc12	2	x	1
COCC(=O)Nc1ccc2c(c1)C(=O)N(C)[C@H]1CC[C@@H](CC(=O)NCCc3ccncc3)O[C@H]1CO2	0	-4	0
COc1ccc(S(=O)(=O)Nc2ccc3c(c2)C(=O)N([C@@H](C)CO)C[C@H](C)[C@H](CN(C)S(=O)(=O)c2ccc(Cl)cc2)OCCCC[C@@H](C)O3)cc1	-5	22*	0
O=C(Nc1ccc(F)cc1)N1C[C@H]2[C@@H](c3ccccc31)[C@@H](CO)N2C(=O)c1ccccn1	-1	-20	0
C[C@@H]1CN([C@H](C)CO)C(=O)c2cc(NC(=O)CCC(F)(F)F)ccc2O[C@H]1CN(C)S(=O)(=O)c1cn(C)cn1	6	4	4
O=C(C[C@H]1C[C@@H]2c3cc(NC(=O)Nc4ccccc4F)ccc3O[C@@H]2[C@H](CO)O1)NCC(F)(F)F	-5	-1	0
CO[C@@H]1CN(C)C(=O)c2cc(NC(=O)c3ccc(F)cc3)ccc2OC[C@@H](C)NC[C@@H]1C	x	x	1
CC(=O)N(C)C[C@@H]1Oc2ncc(C#Cc3cccnc3)cc2C(=O)N([C@@H](C)CO)C[C@@H]1C	-3	-3	0
C[C@H](CO)N1C[C@H](C)[C@@H](CN(C)S(=O)(=O)c2ccc(Cl)cc2)OCc2cnnn2CCCC1=O	-12	0	1
CCNC(=O)C[C@@H]1CC[C@@H]2[C@H](COC[C@@H](O)CN2C(=O)Nc2ccc(C(F)(F)F)cc2)O1	9	4	1
COc1ccc(S(=O)(=O)Nc2ccc3c(c2)C(=O)N([C@H](C)CO)C[C@@H](C)[C@H](CN(C)S(=O)(=O)c2ccccc2)O3)cc1	-2	-1	1
COc1ccc(CNC(=O)CN2C(=O)C3C4C=CC(C4)C3C2=O)cc1 (centres undefined)	2	109*	0
CNc1ccccc1C(C)(C)c1cc(-c2ccco2)n[nH]1	x	-3	x
O=C(C[C@@H]1C=C[C@H](NC(=O)C2CCC2)[C@@H](CO)O1)NCc1ccncc1	14	-2	0
O=C(C1=NN[C@@H]2C(=O)N(c3cccc(F)c3)C(=O)[C@H]12)c1ccc2ccccc2n1	-3	16*	10
CC(C)(C)S(=O)(=O)/C(C#N)=N/Nc1ccc(C#N)cc1	-3	6	x
CC(Sc1ccccn1)C(=O)Nc1ccc2c(c1)OCCO2 (centres undefined)	27*	1	x
Brc1ccc2oc(-c3ccn[nH]3)cc2c1	-4	x	74*
C/C=C/c1ccc([C@H]2[C@@H](CO)N3CCCCN(C(=O)Nc4cc(F)ccc4F)C[C@@H]23)cc1	-22	0	0
C[C@@H]1CN([C@@H](C)CO)S(=O)(=O)c2ccc(C3=CCCCC3)cc2O[C@H]1CN(C)C(=O)C1CCC1	8	4	4
C/C=C/c1ccc([C@@H]2[C@@H](CO)N(C(C)=O)C23CN(C(=O)c2ccncc2)C3)cc1	25*	x	1
